Experimental data as given in paper PMC6427922 (Bioorganic & medicinal chemistry letters, 2018).
“Also recorded” adds a separate entry of the source. Read-outs that look alike come from different tables or passages of the source. Values belong to the molecule of their own block, whether it stands above or below them.

Tests used:
hM1 [1] = molecular target: T1, hM1 (Homo sapiens, UniProt P11229); format: cell-based; conditions: for M1 PAM activity in words (relative to 14 or comparators): hM1-CHO
T1 sequence (P11229 1-460): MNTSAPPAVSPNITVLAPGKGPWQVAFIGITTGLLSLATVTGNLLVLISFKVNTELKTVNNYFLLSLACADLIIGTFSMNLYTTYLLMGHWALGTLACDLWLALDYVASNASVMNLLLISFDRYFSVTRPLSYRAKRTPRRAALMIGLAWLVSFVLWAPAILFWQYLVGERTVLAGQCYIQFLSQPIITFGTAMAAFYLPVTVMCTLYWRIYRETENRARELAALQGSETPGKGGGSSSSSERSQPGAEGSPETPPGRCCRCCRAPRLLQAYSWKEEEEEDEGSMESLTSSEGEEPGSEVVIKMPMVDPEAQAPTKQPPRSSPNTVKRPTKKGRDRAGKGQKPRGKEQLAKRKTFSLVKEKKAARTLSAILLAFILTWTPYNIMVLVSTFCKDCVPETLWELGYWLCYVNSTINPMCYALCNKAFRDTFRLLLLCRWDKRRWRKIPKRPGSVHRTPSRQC
Procedure, shortened: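 Calcium mobilization in CHO cells expressing human M1, with a fixed EC20 concentration of acetylcholine present. Read-outs are EC50, pEC50 and ACh Max. Values are means of three independent experiments, each run in triplicate. Fold changes are expressed against a racemic reference compound.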

[2] = Metabolite identification studies; format: in vitro ADME
NR1 knock-down mice = conditions: cited from earlier work
[3] = rats; cited from earlier work
[4] = mice; cited from earlier work
M1 = conditions: cells and native systems; cited from earlier work
[5] = system: cognitive deficits induced by risperidone; conditions: cited from earlier work
[6] = non-human primates; cited from earlier work
M3 = conditions: read-out: M3 EC50; selectivity; cited from earlier work
[7] = Predicted hepatic clearance, human; format: in vitro ADME
M5 = conditions: read-out: M5 EC50; selectivity; cited from earlier work
hM1 [8] = molecular target: T1, hM1; conditions: reference compound, racemate of 7; cited from earlier work
M2 = conditions: read-out: M2 EC50; selectivity; cited from earlier work
M4 = conditions: read-out: M4 EC50; selectivity; cited from earlier work

M1 PAM activity in words (relative to 14 or comparators) (hM1 [1]): comparable activity
SMILES: O=C(N[C@H]1CCC[C@@H]1O)C1CN(Cc2ccc(-n3cccn3)cc2)c2ccccc2O1 (some centres unmarked) [25b]

Fold loss in M1 PAM activity on deletion of the hydroxyl group on the pyran ring (hM1 [1]; relative to pyran homolog 25c): ~ 34 fold
SMILES: O=C(NC1CCOCC1)C1CN(Cc2ccc(-n3cccn3)cc2)c2ccccc2O1 (centres unmarked) [25d]

M1 PAM activity in words (relative to 14 or comparators) (hM1 [1]): retained reasonable M1 PAM activity
SMILES: NC1CCCCC1NC(=O)C1CN(Cc2ccc(-n3cccn3)cc2)c2ccccc2O1 (centres unmarked) [25e]

M1 PAM activity in words (relative to 14 or comparators) (hM1 [1]): retained reasonable M1 PAM activity
SMILES: O=C(N[C@H]1CCCCC1=O)C1CN(Cc2ccc(-n3cccn3)cc2)c2ccccc2O1 (some centres unmarked) [25f]

M1 PAM activity in words (relative to 14 or comparators) (hM1 [1]): equipotent to 14
SMILES: O=C(Nc1ncccc1O)C1CN(Cc2ccc(-n3cccn3)cc2)c2ccccc2O1 (centres unmarked) [25j]
Route of metabolism [2]: amide hydrolysis by esterases liberating 27

M1 PAM activity in words (relative to 14 or comparators) (hM1 [1]): active
SMILES: Cn1nccc1-c1ccc(CN2CC(C(=O)N[C@H]3CCCC[C@@H]3O)Oc3ccccc32)cn1 (some centres unmarked) [28 k]

M1 PAM activity in words (relative to 14 or comparators) (hM1 [1]): increase in M1 PAM potency
SMILES: O=C(N[C@H]1CCCC[C@@H]1O)C1CN(Cc2ccc(-n3cccc3)nc2)c2ccccc2O1 (some centres unmarked) [28j]

SMILES: Cn1cc(-c2ccc(Cn3cc(C(=O)N[C@H]4CCCC[C@@H]4O)c4c(F)cc(F)cc43)cn2)cn1 [compound 6]
Efficacy in NR1 knock-down mice (NR1 knock-down mice): robust efficacy

SMILES: O=C(N[C@H]1CCCC[C@@H]1O)[C@H]1CN(Cc2ccc(-n3cccn3)cc2)c2ccccc2O1 [compound 7]
Cholinergic toxicity [3]: devoid of cholinergic toxicity
Cholinergic toxicity [4]: devoid of cholinergic toxicity
M1 agonism (M1): devoid of M1 agonism; also recorded: devoid of agonist activity in native systems
Reversal of cognitive deficits induced by atypical antipsychotics [5]: reverse the cognitive deficits induced by atypical antipsychotics
Cholinergic toxicity [6]: devoid of cholinergic toxicity

SMILES: O=C(N[C@H]1CCCC[C@@H]1O)C1CN(Cc2ccc(-n3cccn3)cc2)c2ccccc2O1 (some centres unmarked) [compound 14]
EC50 (M3): > 30 µM
Predicted hepatic clearance CLhep, human [7]: 11.1 mL/min/kg
EC50 (M5): > 30 µM
M1 pEC50 (hM1 [8]): 6.10 ± 0.13
Route of metabolism [2]: P450-mediated debenzylation to afford 26
EC50 (M2): > 30 µM
EC50 (M4): > 30 µM

M1 PAM activity in words (relative to 14 or comparators) (hM1 [1]): essentially equipotent to 14
SMILES: O=C(N[C@H]1CCCC[C@@H]1O)C1Cc2ccccc2N(Cc2ccc(-n3cccn3)cc2)C1 (some centres unmarked) [compound 15]

M1 PAM activity in words (relative to 14 or comparators) (hM1 [1]): equipotent to 14
SMILES: O=C(N[C@H]1CCCC[C@@H]1O)C1CN(Cc2ccc(-n3cccn3)nc2)c2ccccc2O1 (some centres unmarked) [compound 18]

Fold decrease in M1 PAM activity relative to 14 (hM1 [1]; relative to 14): ~ 3 fold
SMILES: O=C(N[C@H]1CCCC[C@@H]1O)C1CN(Cc2ccc(-n3cccn3)cc2)c2c(F)cccc2O1 (some centres unmarked) [compound 21]

Fold increase in M1 PAM potency relative to 14 (hM1 [1]; relative to 14): ~ 3 fold
SMILES: O=C(N[C@H]1CCCC[C@@H]1O)C1CN(Cc2ccc(-n3cccn3)cc2)c2cc(F)ccc2O1 (some centres unmarked) [compound 22]

Fold increase in M1 PAM potency relative to 14 (hM1 [1]; relative to 14): ~7 fold
SMILES: O=C(N[C@H]1CCCC[C@@H]1O)C1CN(Cc2ccc(-n3cccn3)cc2)c2cccc(F)c2O1 (some centres unmarked) [compound 24]
